Laboratory results published in PMC5955861 (Oncogene, 2018).
Like-named read-outs stand apart in the source and are kept apart here.

Columns and labels:
L-363 = assay: alamarBlue cell proliferation assay; assay type: cell-based; details: Homo sapiens
How it was run: (§1)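 Leukemia, lymphoma and myeloma lines (from ATCC or DSMZ, grown per supplier instructions, STR-authenticated; GFP-labelled sublines where stated) were incubated with test compound in 96-well flat-bottom plates. Viability was read by alamarBlue conversion, and EC50 was taken from the concentration-response.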

Kasumi-1 = assay: alamarBlue cell proliferation assay; assay type: cell-based; details: Homo sapiens
How it was run: as §1

OCI-Ly19 = assay: alamarBlue cell proliferation assay; assay type: cell-based; details: Homo sapiens
How it was run: as §1

Toledo = assay: alamarBlue cell proliferation assay; assay type: cell-based; details: Homo sapiens
How it was run: (§2)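 Cell lines from ATCC or DSMZ were cultured per supplier's instructions and STR-authenticated. MV-4-11B is a clone of MV-4-11 carrying heterozygous TP53 c.742C>T (p.R248W). Cells were exposed to test compound in 96-well format, and viability was read after incubation with alamarBlue.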

MV-4-11B cells = assay: IncuCyte live-cell proliferation and caspase-3/7 apoptosis assay; assay type: cell-based
RL = assay: alamarBlue cell proliferation assay; assay type: cell-based; details: Homo sapiens
How it was run: as §1

CCRF-CEM = assay: alamarBlue cell proliferation assay; assay type: cell-based; details: Homo sapiens
How it was run: as §1

THP-1 = assay: alamarBlue cell proliferation assay; assay type: cell-based; details: Homo sapiens
How it was run: as §2

KG-1 = assay: alamarBlue cell proliferation assay; assay type: cell-based; details: Homo sapiens
How it was run: as §1

MUTZ-3 = assay: alamarBlue cell proliferation assay; assay type: cell-based
How it was run: as §1

OCI-AML3 = assay: alamarBlue cell proliferation assay; assay type: cell-based; details: Homo sapiens, OCI-AML-3
How it was run: as §1

[1] = test system: AML primary patient samples; assay: proliferation of ex vivo-treated primary patient samples; assay type: cell-based; details: Homo sapiens
DB = assay: alamarBlue cell proliferation assay; assay type: cell-based; details: Homo sapiens
How it was run: as §1

hematological cell lines = assay: alamarBlue cell proliferation assay, panel of hematological cell lines; assay type: cell-based
How it was run: as §2

JEKO-1 = assay: alamarBlue cell proliferation assay; assay type: cell-based; details: Homo sapiens
How it was run: as §1

NOMO-1 = assay: alamarBlue cell proliferation assay; assay type: cell-based; details: Homo sapiens
How it was run: as §1

SU-DHL2 = assay: alamarBlue cell proliferation assay; assay type: cell-based; details: Homo sapiens, SU-DHL-2
How it was run: as §1

OCI-Ly18 = assay: alamarBlue cell proliferation assay; assay type: cell-based; details: Homo sapiens
How it was run: as §1

DOHH-2 = assay: alamarBlue cell proliferation assay; assay type: cell-based; details: Homo sapiens
How it was run: as §1

MV-4-11B AML cells = assay: disseminated AML xenograft efficacy study; assay type: in vivo, CIEA-NOG mice; details: MV-4-11B i.v. engrafted
HT = assay: alamarBlue cell proliferation assay; assay type: cell-based; details: Homo sapiens
How it was run: as §1

In the case of `CNc1nc(-c2nc3ccc(N4CCN(C)CC4)cc3n2Cc2ccccc2)cn2c(C)nnc12` [BI 894999], the EC50 (L-363) is reported as 13.7 ± 6.2 nM, the EC50 (Kasumi-1) is reported as 2.8 ± 0.4 nM and the EC50 (OCI-Ly19) is reported as 13.2 ± 4.3 nM. For the same molecule, the EC50 (Toledo) was 6 ± 1.1 nM, the “effect on proliferation (IncuCyte)” value (MV-4-11B cells; 10 nM) was “Significant inhibition of proliferation” and the “time of peak of apoptosis (Caspase-3/7) after start of treatment” value (MV-4-11B cells; dose-range 0.05 to 100 nM) was “around 40 h”. The EC50 (RL) was 18.2 ± 10 nM, the EC50 (CCRF-CEM) was 175 ± 58 nM and the EC50 (THP-1) was 6.3 ± 2.9 nM. It also gave an EC50 (KG-1) of 6.2 ± 2.2 nM, an EC50 (MUTZ-3) of 12.8 ± 11.2 nM and an EC50 (OCI-AML3) of 2.3 ± 0.5 nM. For the same molecule, the EC50 ([1]; 16/20 AML patient samples) was less than 10 nM, the EC50 ([1]; read-out: BI 894999 EC50, AML Patient 1, risk group Intermediate) was 4 nM and the EC50 ([1]; read-out: BI 894999 EC50, AML Patient 2, risk group Intermediate) was less than 1 nM. The EC50 ([1]; read-out: BI 894999 EC50, AML Patient 3, risk group Intermediate) was 5 nM, the EC50 ([1]; read-out: BI 894999 EC50, AML Patient 4, risk group High) was 1080 nM and the EC50 ([1]; read-out: BI 894999 EC50, AML Patient 5, risk group High) was 89 nM. For the same molecule, the EC50 ([1]; read-out: BI 894999 EC50, AML Patient 6, risk group Intermediate) was 2 nM, the EC50 ([1]; read-out: BI 894999 EC50, AML Patient 7, risk group Intermediate) was 12 nM and the EC50 ([1]; read-out: BI 894999 EC50, AML Patient 8, risk group High) was 2 nM. The EC50 ([1]; read-out: BI 894999 EC50, AML Patient 9, risk group Intermediate) was 5 nM, the EC50 ([1]; read-out: BI 894999 EC50, AML Patient 10, risk group High) was less than 1 nM and the EC50 ([1]; read-out: BI 894999 EC50, AML Patient 11, risk group High) was 18 nM. It also gave an EC50 ([1]; read-out: BI 894999 EC50, AML Patient 12, risk group Intermediate) of 4 nM, an EC50 ([1]; read-out: BI 894999 EC50, AML Patient 13, risk group Intermediate) of less than 1 nM and an EC50 ([1]; read-out: BI 894999 EC50, AML Patient 14) of less than 1 nM. The EC50 ([1]; read-out: BI 894999 EC50, AML Patient 15, risk group Intermediate) was 1 nM, the EC50 ([1]; read-out: BI 894999 EC50, AML Patient 16) was less than 1 nM and the EC50 ([1]; read-out: BI 894999 EC50, AML Patient 17, risk group High) was less than 1 nM. It also gave an EC50 ([1]; read-out: BI 894999 EC50, AML Patient 18, risk group Intermediate) of less than 1 nM, an EC50 ([1]; read-out: BI 894999 EC50, AML Patient 19, risk group Intermediate) of less than 1 nM and an EC50 ([1]; read-out: BI 894999 EC50, AML Patient 20, risk group Intermediate) of less than 1 nM. The EC50 (DB) was 11.6 ± 7.6 nM, the EC50 (hematological cell lines) was less than 10 nM and the EC50 (hematological cell lines; Homo sapiens, K562) was less than 100 nM. For the same molecule, the “increased potency compared to OTX-015” value (hematological cell lines; on cell lines) was 10–20 fold, the EC50 (JEKO-1) was 7.9 ± 2.1 nM and the EC50 (NOMO-1) was 5.7 ± 4.1 nM. It also gave an EC50 (SU-DHL2) of 10.7 ± 3.2 nM, an EC50 (OCI-Ly18) of 5.6 ± 0.9 nM and an EC50 (DOHH-2) of 6.2 ± 0.8 nM. The survival prolongation (MV-4-11B AML cells; daily oral 2 mg/kg) was 29.5 days, the “tumor growth inhibition (TGI)” value (MV-4-11B AML cells; daily oral 2 mg/kg) was 96% and the survival prolongation (MV-4-11B AML cells; daily oral 4 mg/kg) was 52 days. For the same molecule, the “tumor growth inhibition (TGI)” value (MV-4-11B AML cells; daily oral 4 mg/kg) was 99% and the EC50 (HT) was 11.6 ± 8.1 nM.
